Data taken from ChEMBL document CHEMBL2021842, “COMPARE analysis of the toxicity of an iminoquinone derivative of the imidazo[5,4-f]benzimidazoles with NAD(P)H:quinone oxidoreductase 1 (NQO1) activity and computational docking of quinones as NQO1 substrates” (Bioorg Med Chem, 2012).

How the values were obtained:
Format in all cases: functional
HCC 2998 = assay: Growth inhibition of human HCC2998 cells
Outline: (§1)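 NCI DTP 60-cell-line screen, second stage: five-dose testing across the human tumour panel. GI₅₀ taken as the concentration needed to inhibit cell growth by 50% in each cell line.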

CAKI-1 [1] = assay: Growth inhibition of human Caki1 cells; outline: as §1
SK-OV-3 = assay: Growth inhibition of human SKOV3 cells
Outline: (§2)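 Part of the NCI DTP 60-cell-line panel. After the single-dose stage, cells were tested at five doses. Read-out is the GI50, the concentration giving 50% inhibition of cell growth, derived for each cell line.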

CCRF-CEM [2] = assay: Growth inhibition of human CCRF-CEM cells assessed as cell growth at 10 uM relative to untreated control; details: read-out: Activity
Outline: (§3)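 NCI DTP 60-cell-line screen, first stage: a single 10 µM dose of compound given to the human tumour panel. Result reported as percent growth relative to control, on a mean growth graph.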

HT-29 = assay: Growth inhibition of human HT-29 cells; outline: as §1
SK-MEL-28 [3] = assay: Growth inhibition of human SK-MEL-28 cells assessed as cell growth at 10 uM relative to untreated control; details: read-out: Activity
Outline: (§4)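 First stage of the NCI DTP 60 human tumour cell-line screen. Cells were exposed to a single dose of 10 µM. Output is reported as growth % relative to control.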

HCT-15 [4] = assay: Growth inhibition of human HCT15 cells assessed as cell growth at 10 uM relative to untreated control; details: read-out: Activity; outline: as §3
DU-145 = assay: Growth inhibition of human DU145 cells; outline: as §1
MDA-MB-468 = assay: Growth inhibition of human MDA-MB-468 cells assessed as cell growth at 10 uM relative to untreated control; details: read-out: Activity; outline: as §4
MDA-MB-231 [5] = assay: Growth inhibition of human MDA-MB-231 cells assessed as cell growth at 10 uM relative to untreated control; details: read-out: Activity; outline: as §4
BT-549 = assay: Growth inhibition of human BT549 cells; outline: as §1
SF-539 [6] = assay: Growth inhibition of human SF539 cells; outline: as §2
SNB-19 = assay: Growth inhibition of human SNB19 cells
Outline: (§5)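 This is the second, five-dose stage of the NCI DTP 60-cell-line screen. GI50 is the concentration that inhibits cell growth by 50%, derived for each cell line.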

MDA-MB-435 [7] = assay: Growth inhibition of human MDA-MB-435 cells; outline: as §2
UO-31 = assay: Growth inhibition of human UO31 cells; outline: as §5
SK-MEL-28 [8] = assay: Growth inhibition of human SK-MEL-28 cells; outline: as §2
NCI-H460 = assay: Growth inhibition of human NCI-H460 cells assessed as cell growth at 10 uM relative to untreated control; details: read-out: Activity; outline: as §4
A498 [9] = assay: Growth inhibition of human A498 cells assessed as cell growth at 10 uM relative to untreated control; details: read-out: Activity; outline: as §3
T47D [10] = assay: Growth inhibition of human T47D cells assessed as cell growth at 10 uM relative to untreated control; details: read-out: Activity
Outline: (§6)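 This is the first stage of the NCI DTP 60-human-tumour-cell-line screen, covering nine tissue types. Cells receive a single dose of the test compound, and the output is reported as mean growth %.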

SK-MEL-5 [11] = assay: Growth inhibition of human SK-MEL-5 cells; outline: as §2
CAKI-1 [12] = assay: Growth inhibition of human Caki1 cells assessed as cell growth at 10 uM relative to untreated control; details: read-out: Activity; outline: as §3
UACC-62 [13] = assay: Growth inhibition of human UACC62 cells; outline: as §5
CCRF-CEM [14] = assay: Growth inhibition of human CCRF-CEM cells; outline: as §1
UACC-257 [15] = assay: Growth inhibition of human UACC257 cells; outline: as §5
MDA-MB-435 [16] = assay: Growth inhibition of human MDA-MB-435 cells assessed as cell growth at 10 uM relative to untreated control; details: read-out: Activity; outline: as §4
OVCAR-5 = assay: Growth inhibition of human OVCAR5 cells; outline: as §2
OVCAR-4 [17] = assay: Growth inhibition of human OVCAR4 cells assessed as cell growth at 10 uM relative to untreated control; details: read-out: Activity; outline: as §4
MCF7 = assay: Growth inhibition of human MCF7 cells; outline: as §2
Malme-3M = assay: Growth inhibition of human MALME-3M cells; outline: as §1
SF-295 [18] = assay: Growth inhibition of human SF295 cells assessed as cell growth at 10 uM relative to untreated control; details: read-out: Activity; outline: as §4
[19] = Growth inhibition of human RPMI8266 cells; outline: as §2
SK-MEL-2 = assay: Growth inhibition of human SK-MEL-2 cells; outline: as §2
T47D [20] = assay: Growth inhibition of human T47D cells; outline: as §5
NCI-H226 [21] = assay: Growth inhibition of human NCI-H226 cells; outline: as §2
OVCAR-4 [22] = assay: Growth inhibition of human OVCAR4 cells; outline: as §2
EKVX = assay: Growth inhibition of human EKVX cells; outline: as §1
UACC-62 [23] = assay: Growth inhibition of human UACC62 cells assessed as cell growth at 10 uM relative to untreated control; details: read-out: Activity; outline: as §6
TK-10 = assay: Growth inhibition of human TK10 cells; outline: as §5
LOX IMVI = assay: Growth inhibition of human LOXIMVI cells assessed as cell growth at 10 uM relative to untreated control; details: read-out: Activity; outline: as §3
U-251 = assay: Growth inhibition of human U251 cells; outline: as §5
UACC-257 [24] = assay: Growth inhibition of human UACC257 cells assessed as cell growth at 10 uM relative to untreated control; details: read-out: Activity; outline: as §6
M14 = assay: Growth inhibition of human M14 cells assessed as cell growth at 10 uM relative to untreated control; details: read-out: Activity; outline: as §3
NCI/ADR-RES = assay: Growth inhibition of human NCI/ADR-RES cells; outline: as §2
SNB-75 = assay: Growth inhibition of human SNB75 cells; outline: as §5
A498 [25] = assay: Growth inhibition of human A498 cells; outline: as §1
ACHN = assay: Growth inhibition of human ACHN cells assessed as cell growth at 10 uM relative to untreated control; details: read-out: Activity; outline: as §3
K562 = assay: Growth inhibition of human K562 cells; outline: as §1
786-0 = assay: Growth inhibition of human 786-0 cells assessed as cell growth at 10 uM relative to untreated control; details: read-out: Activity; outline: as §3
NCI-H226 [26] = assay: Growth inhibition of human NCI-H226 cells assessed as cell growth at 10 uM relative to untreated control; details: read-out: Activity; outline: as §4
[27] = Growth inhibition of human Hs 578T cells; outline: as §1
SF-295 [28] = assay: Growth inhibition of human SF295 cells; outline: as §2
SF-539 [29] = assay: Growth inhibition of human SF539 cells assessed as cell growth at 10 uM relative to untreated control; details: read-out: Activity; outline: as §4
KM12 = assay: Growth inhibition of human KM12 cells; outline: as §1
OVCAR-8 [30] = assay: Growth inhibition of human OVCAR8 cells assessed as cell growth at 10 uM relative to untreated control; details: read-out: Activity; outline: as §4
OVCAR-8 [31] = assay: Growth inhibition of human OVCAR8 cells; outline: as §2
SK-MEL-5 [32] = assay: Growth inhibition of human SK-MEL-5 cells assessed as cell growth at 10 uM relative to untreated control; details: read-out: Activity; outline: as §4
HCT-15 [33] = assay: Growth inhibition of human HCT15 cells; outline: as §1
MDA-MB-231 [34] = assay: Growth inhibition of human MDA-MB-231 cells; outline: as §2

With `N=C1c2nc3n(c2C(=O)c2nc4n(c21)CCCC4)CCCC3` the GI50 (HCC 2998) was 4.79 µM, the GI50 (CAKI-1 [1]) was 15.5 µM and the GI50 (SK-OV-3) was 33.1 µM. It also gave a growth at 10 µM (CCRF-CEM [2]) of 92.9%, a GI50 (HT-29) of 2750 nM and a growth at 10 µM (SK-MEL-28 [3]) of -67.2%. The growth at 10 µM (HCT-15 [4]) was 6.18%, the GI50 (DU-145) was 1410 nM and the growth at 10 µM (MDA-MB-468) was 68.1%. It also gave a growth at 10 µM (MDA-MB-231 [5]) of 82.6%, a GI50 (BT-549) of 2040 nM and a GI50 (SF-539 [6]) of 2570 nM. For the same compound, the GI50 (SNB-19) was 2570 nM, the GI50 (MDA-MB-435 [7]) was 245 nM and the GI50 (UO-31) was 2340 nM. It also gave a GI50 (SK-MEL-28 [8]) of 2090 nM, a growth at 10 µM (NCI-H460) of 4.62% and a growth at 10 µM (A498 [9]) of 52%. It also gave a growth at 10 µM (T47D [10]) of 71.9%, a GI50 (SK-MEL-5 [11]) of 1200 nM and a growth at 10 µM (CAKI-1 [12]) of 88.8%. The GI50 (UACC-62 [13]) was 1740 nM, the GI50 (CCRF-CEM [14]) was 49 µM and the GI50 (UACC-257 [15]) was 1950 nM. For the same compound, the growth at 10 µM (MDA-MB-435 [16]) was -82.5%, the GI50 (OVCAR-5) was 2630 nM and the growth at 10 µM (OVCAR-4 [17]) was 96.2%. The GI50 (MCF7) was 1860 nM, the GI50 (Malme-3M) was 1860 nM and the growth at 10 µM (SF-295 [18]) was -85.7%. The GI50 [19] was 25.7 µM, the GI50 (SK-MEL-2) was 38 µM and the GI50 (T47D [20]) was 17.4 µM. The GI50 (NCI-H226 [21]) was 1740 nM, the GI50 (OVCAR-4 [22]) was 34.7 µM and the GI50 (EKVX) was 25.1 µM. It also gave a growth at 10 µM (UACC-62 [23]) of -85.1%, a GI50 (TK-10) of 70.8 µM and a growth at 10 µM (LOX IMVI) of -68%. The GI50 (U-251) was 10 µM, the growth at 10 µM (UACC-257 [24]) was -6.6% and the growth at 10 µM (M14) was -95.6%. The GI50 (NCI/ADR-RES) was 35.5 µM, the GI50 (SNB-75) was 2190 nM and the GI50 (A498 [25]) was 6.03 µM. For the same compound, the growth at 10 µM (ACHN) was 69.4%, the GI50 (K562) was 20.4 µM and the growth at 10 µM (786-0) was 89%. The growth at 10 µM (NCI-H226 [26]) was 57.1%, the GI50 [27] was 2190 nM and the GI50 (SF-295 [28]) was 1740 nM. For the same compound, the growth at 10 µM (SF-539 [29]) was -21.7%, the GI50 (KM12) was 13.2 µM and the growth at 10 µM (OVCAR-8 [30]) was 91.5%. The GI50 (OVCAR-8 [31]) was 31.6 µM, the growth at 10 µM (SK-MEL-5 [32]) was -98% and the GI50 (HCT-15 [33]) was 2630 nM. For the same compound, the GI50 (MDA-MB-231 [34]) was 39.8 µM.
`O=C1c2nc3n(c2C(=O)c2nc4n(c21)CCCC4)CCCC3` gave a growth at 10 µM (CCRF-CEM [2]) of 103%, a growth at 10 µM (SK-MEL-28 [3]) of 118% and a growth at 10 µM (HCT-15 [4]) of 103%. For the same compound, the growth at 10 µM (MDA-MB-468) was 95.6%, the growth at 10 µM (MDA-MB-231 [5]) was 96.8% and the growth at 10 µM (NCI-H460) was 95%. The growth at 10 µM (A498 [9]) was 99.9%, the growth at 10 µM (T47D [10]) was 99.3% and the growth at 10 µM (CAKI-1 [12]) was 90.7%. The growth at 10 µM (MDA-MB-435 [16]) was 105%, the growth at 10 µM (OVCAR-4 [17]) was 100% and the growth at 10 µM (SF-295 [18]) was 87.9%. It also gave a growth at 10 µM (UACC-62 [23]) of 99.8%, a growth at 10 µM (LOX IMVI) of 96.1% and a growth at 10 µM (UACC-257 [24]) of 96.9%. The growth at 10 µM (M14) was 108%, the growth at 10 µM (ACHN) was 99% and the growth at 10 µM (786-0) was 111%. For the same compound, the growth at 10 µM (NCI-H226 [26]) was 111%, the growth at 10 µM (SF-539 [29]) was 121% and the growth at 10 µM (OVCAR-8 [30]) was 103%. The growth at 10 µM (SK-MEL-5 [32]) was 87.6%.
